Screening data (PubChem BioAssay)
Cneo AK release = Cryptococcus neoformans cell lysis inducers, primary screen, AK release luminescence, single concentration; C. neoformans lysis, adenylate kinase release luminescence, 4 h; normalised: neutral wells 0, clomiphene wells 100; lysis activity, % at 15 µM; hit rate 0.2% among 360,000; AID 651654, 2012;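 active means mean lysis activity across replicates of at least 80%, whatever share of replicates individually reach that level; inactive means mean lysis activity below 80%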
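Material – log-phase Cryptococcus neoformans yeast cells · Input – 5 × 10^6 yeast cells/mL · Medium – fresh YPD growth medium · Doses – single compound concentration per well · Timing – static 4 h at 37 °C with compound, 1 h detection · Detection – adenylate kinase release luminescence · Read-out – signal increase indicating cell lysis · Control set – Clomiphene as positive lysis control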
Env fusion inh = inhibitors of HIV-1 Env-driven cell-cell fusion, primary screen, HeLa-JRFL effector, CEM21 target cells, luciferase. inhibition, % at 12.3 µM. hit rate 1.1% among 360,000. AID 651610, 2012;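 active means mean replicate inhibition score of at least 50 and every replicate individually at or above 50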;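 further: 0% = plate neutral controls and 100% = maraviroc near 300 nM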
CDK5 inh = inhibitors of human CDK5/p35 kinase, primary screen, biochemical, single concentration; inhibition, % at 10 µM; hit rate 0.01% among 330,000; AID 488839, 2010; Cyclin-dependent kinase 5 (Homo sapiens) + Cyclin-dependent kinase 5 activator 1 (Homo …; Recombinant CDK5/p35, ADP-Glo luminescence, 60 min;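 active means highest replicate inhibition of at least 50% and at least 75% of replicates reaching 50%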;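 further: plate controls were DMSO neutral control for no effect and GW8510 at 10 µM for full effect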
dFosB act-1 = activators of delta FosB homodimer, primary screen, biochemical, fluorescence polarization, TAMRA-CDK5 oligo, single point; activation, % at 25 µM; purified delta FosB; percent of positive-control signal above neutral wells; hit rate 0.99% among 340,000;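 active means mean activation above about 17%, with every replicate also reaching it, limit read from the data, passing the limit was not always enough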
Target sequence (P13346 whole entry, looked up): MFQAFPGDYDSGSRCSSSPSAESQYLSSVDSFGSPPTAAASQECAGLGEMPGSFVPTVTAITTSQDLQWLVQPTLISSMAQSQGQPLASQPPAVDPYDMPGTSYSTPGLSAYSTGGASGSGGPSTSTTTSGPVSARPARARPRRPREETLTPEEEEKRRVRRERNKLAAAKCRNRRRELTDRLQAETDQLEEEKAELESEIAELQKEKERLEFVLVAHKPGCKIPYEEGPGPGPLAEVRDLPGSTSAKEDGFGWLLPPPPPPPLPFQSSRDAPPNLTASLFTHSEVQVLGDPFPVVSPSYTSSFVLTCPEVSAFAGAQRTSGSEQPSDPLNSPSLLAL
PAX8 inh HTS = inhibitors of PAX8-driven TPO luciferase reporter, primary screen, RMG-I cells, single concentration; inhibition, % at 12.6 µM; SteadyGlo, 24 h; hit rate 1.2% among 360,000; AID 652154, 2013;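 active means mean replicate inhibition at least 60% with every replicate also reaching 60%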;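 further: luciferase light reporting Pax8 driven TPO promoter activity; plate controls were median of neutral control wells for no effect and mitoxantrone controls for full effect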
GSIS activator = GLuc luminescence reporter in INS-1E cells, primary screen for activators of glucose-dependent secretion of insulin. activation, % at 16.6 µM. INS-1E GLuc reporter insulin secretion, 2-3 h. AID 743287, 2014. hit rate 0.61% among 370,000;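 active means lowest replicate activation of at least 40%, so every replicate reaches that level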;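 further: 0% = median of neutral control wells and 100% = median of IBMX positive control wells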
dFosB act-2 = activators of mouse delta FosB DNA binding, confirmation, biochemical, fluorescence polarization, TAMRA-CDK5 oligo, cherry-picked samples. AID 588690, 2011. purified delta FosB; normalised: neutral wells 0, positive control 100. 2,400 tested, under 10 active. shares compounds with dFosB act-1. activation, % at 24.9 µM;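 active means highest replicate activation at or above 34% and every replicate reaching that threshold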;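 further: higher polarization means more probe DNA bound by delta FosB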
* hit, by the source's call; i = inactive; · = no result given; [ ] = remark or other dose. In the library only some 2.9% were active in any assay of this set; here they are far more common.

SMILES	Cneo AK release	Env fusion inh	CDK5 inh	dFosB act-1	PAX8 inh HTS	GSIS activator	dFosB act-2
Cc1ccc(-n2c(O)c(C=NCc3ccccn3)c3ccccc3c2=O)cc1	-2	11	0	26*	2	1	5
COc1ccc(-c2[nH]c3ccccc3c2SCCNC(=O)c2cc3ccccc3oc2=O)cc1	0	-3	0	-17	14	·	·
Nc1nonc1-n1nnc(C(=O)N/N=C/c2ccc3c(c2)OCO3)c1CSc1ccccc1	3	4	0	36*	-7	·	0
CC(=O)c1cccc(NC(=O)Cn2cnc(S(=O)(=O)N3CCC(C)CC3)c2)c1	-1	·	-3	50*	·	·	0
O=C(C[C@H]1C[C@@H]2c3cc(NC(=O)c4cccnc4)ccc3O[C@@H]2[C@H](CO)O1)NCc1cc(F)ccc1F	1	-17[16.7 µM]	·	·	-19	-2	·
CC(=O)Nc1ccc(-n2nnnc2SCC(=O)Nc2cccc(NC(=O)c3ccco3)c2)cc1	1	-33	0	33*	25	10	8
COCC(=O)N1[C@H](C(=O)NCc2ccccc2Cl)[C@@H](CO)[C@@H]2Cn3c(cccc3=O)[C@@H]21	·	·	·	·	-9	4	·
COc1cccc(-c2nnn(CC(=O)Nc3cc(OC)c(NC(=O)c4ccco4)cc3OC)n2)c1	-1	i	-1	17*	32	·	0
Cn1ncc2c(Nc3ccc(O)cc3)nc(Cl)nc21	2	-14	0	-6	10	26	·
CCC(=O)Nc1ccc(Cl)c(NC(=S)NC(=O)COc2ccc(Cl)cc2)c1	·	-6	0	55*	-1	44*	-1
Cc1sc2nc(CN3CCCC3)nc(N3CCN(S(=O)(=O)c4cccc(F)c4)CC3)c2c1C	3	·	2	44*	0	7	5
O=C(Cc1ccccn1)N[C@@H]1CC[C@H](CCn2cc(-c3ccccc3)nn2)O[C@@H]1CO	4	12[16.7 µM]	·	·	4	10	·
Cc1cc(C)cc(NC(=O)Cn2nnc(C(=O)NCc3cccs3)c2N)c1	·	-3	·	58*	-5	9	3
CNC[C@@H]1Oc2c(NC(=O)C3CCCCC3)cccc2C(=O)N([C@@H](C)CO)C[C@H]1C	8	4[16.7 µM]	·	·	-5	6	·
CCNC(=O)C[C@H]1CC[C@H]2[C@@H](COc3ccc(NC(=O)C4CCOCC4)cc3C(=O)N2C)O1	-1	5[16.7 µM]	·	·	-1	0	·
CN1CCN(S(=O)(=O)c2cccc(C(=O)Oc3ccc(C(C)(C)C)cc3)c2)CC1	-6	-13	-1	23*	4	-20	0
COc1cc(-c2nc(-c3ccc(NC(=O)c4ccc5c(c4)OCO5)cc3)no2)cc(OC)c1OC	0	i	·	43*	-6	·	3
CC(C)[C@H](C)NC(=O)N(C)C[C@@H]1OCc2ccccc2-c2ccccc2C(=O)N([C@@H](C)CO)C[C@H]1C	-3	-1[16.7 µM]	·	·	-13	7	·
Cc1ccc(SCc2nc3ccccc3n2CC(=O)Nc2c(C)cccc2C)cc1	0	-24	1	32*	·	3	0
CN(C)P(=O)(Nc1cccc2ccccc12)Nc1cccc2ccccc12	1	12	0	-2	39	20	·
C/C=C/c1ccc([C@H]2[C@H](CO)N(C(=O)C3CCCC3)C23CN(C(=O)NC(C)C)C3)cc1	·	·	·	·	·	-8	·
O=C(Nc1nnc(-c2ccccc2SCc2ccccc2)s1)Nc1ccccc1F	1	·	·	91*	·	·	-8
CO[C@@H]1CN(C)C(=O)c2cc(NS(C)(=O)=O)ccc2OC[C@H](C)N(Cc2ccccc2)C[C@@H]1C	-4	4[16.7 µM]	·	·	2	-2	·
N#C/C(=C(/O)c1ccc(Cl)c([N+](=O)[O-])c1)c1nc2ccccc2[nH]1	2	11	0	42*	-11	-3	2
CN(C)C(=O)C[C@@H]1C=C[C@H](NC(=O)C2CC2)[C@@H](CO)O1	-1	7[16.7 µM]	·	·	·	16	·
SMILES	Cneo AK release	Env fusion inh	CDK5 inh	dFosB act-1	PAX8 inh HTS	GSIS activator	dFosB act-2
CO[C@H]1CN(C)C(=O)c2cc(NC(=O)Nc3ccccc3F)ccc2OC[C@@H](C)N(CC2CC2)C[C@H]1C	6	·	·	·	-3	-6	·
COc1cc(-c2cc(C(=O)Nc3cccc(S(=O)(=O)N(C)C)c3)c3ccccc3n2)cc(OC)c1OC	4	10	0	41*	-8	-11	5
CCOC(=O)CSc1nnc(NC(=O)c2ccc3c(c2)OCO3)s1	-11	24	-1	41*	14	2	1
Cc1noc(C)c1S(=O)(=O)N(C)C[C@H]1Oc2ccc(NS(=O)(=O)c3ccc(F)cc3)cc2CC(=O)N([C@@H](C)CO)C[C@H]1C	·	14[16.7 µM]	·	·	·	-8	·
CN(C(=O)CSc1nc(O)cc(=O)n1C1CCCC1)c1ccccc1	1	12	-6	-3	9	-3	·
CN(C)C(=O)C[C@H]1CC[C@@H](NS(=O)(=O)c2ccccc2)[C@@H](CO)O1	18	12[16.7 µM]	·	·	6	0	·
COCC(=O)N1CC(=O)N2[C@@H](CO)[C@H](c3ccc(C#CC4CCCCC4)cc3)[C@@H]2C1	·	·	·	·	9	17	·
CNC(=O)C[C@@H]1CC[C@H]2[C@@H](COC[C@@H](O)CN2S(=O)(=O)c2ccc(Oc3ccccc3)cc2)O1	3	·	·	·	-10	5	·
O=C1COc2ccc(C(=O)COC(=O)c3cc(S(=O)(=O)NCc4ccccc4)ccc3O)cc2N1	·	4	-1	66*	-4	-3	-1
CCCN1[C@H](C(=O)NCc2cccc(OC)c2)[C@@H](CO)[C@@H]2Cn3c(ccc(C4=CCCC4)c3=O)[C@@H]21	0	·	·	·	·	-11	·
Cc1cc(C)c2c(n1)sc1c(-c3ccccc3)c(C#N)c(N)nc12	·	·	0	29*	-10	53	-2
CC(=O)NC[C@H]1[C@@H](c2ccc(-c3ccccc3F)cc2)[C@@H](CO)N1CCC(F)(F)F	·	·	·	·	·	-11	·
